Results on 30 compounds are retold here after ChEMBL document CHEMBL3425405, “Discovery of Small Molecules for Up-Regulating the Translation of Antiamyloidogenic Secretase, a Disintegrin and Metalloproteinase 10 (ADAM10), by Binding to the G-Quadruplex-Forming Sequence in the 5' Untranslated Region (UTR) of Its mRNA” (J Med Chem, 2015).

Activity calls are given as the source filed them. No cut-off for these calls is given here. Where only a bound is given, the exact number is not on record here.

Series [1] in a line: Binding affinity to 5'-end biotinylated ADAM10 A10-RNA QGRS (unknown origin) by surface plasmon resonance assay method. In outline:
(§1)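 SPR with 5′-biotinylated A10-RNA-Wt or A10-RNA-Mut immobilized on a neutravidin chip in running buffer (50 mM Tris-HCl pH 7.5, 100 mM KCl). Ligand serial dilutions in running buffer injected at 20 μL/min for association, then dissociation. Chip regenerated with 50 mM NaOH between runs.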

Series [2] is described as follows: Binding affinity to 5'-end biotinylated ADAM10 A10-mutant RNA QGRS (unknown origin) by surface plasmon resonance assay method. The gist of the method: as §1
Series [3] has as its system HeLa. As to the kind of experiment: Binding affinity to ADAM10 A10-RNA QGRS (unknown origin) transfected in human HeLa cells assessed as increase in ADAM10 translation efficiency at 2 uM after 24 hrs by Renilla/firefly dual luciferase reporter assay. The class given is cell-based. The gist of the method: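 HeLa cells transfected with 0.8 μg A10-Wt, A10-Mut or A10-Del plasmid (G-quadruplex motif upstream of Renilla in psiCHECK-2). Screening: 24 h at a single 2 μM concentration. Follow-up: plasmid for 12 h, then 0, 0.5, 1 or 2.5 μM for 24 h. Renilla normalized to firefly, relative to untreated control; mean ± SD of three independent measurements.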

Series [4] can be described thus: Toxicity against APP expressing HEK cells assessed as reduction in cell viability after 48 hrs by MTT assay. The class given is cell-based, HEK293. The conditions noted are these: human.
Series [5] is described as follows: Toxicity against human HeLa cells assessed as reduction in cell viability after 24 hrs by MTT assay. The class given is cell-based.

`COc1cc(/C=C/c2cc(N3CCN(C)CC3)c3ccccc3[n+]2C)ccc1N1CCOCC1`: in series [1], the Kd came out at 33 µM. In addition, the outcome in series [2] was inactive.

For the compound `C[n+]1c(/C=C/c2ccc(N3CCOCC3)cc2)ccc2ccccc21`, binding in series [1] was put at a Kd of 15.8 µM. Also, the Activity in series [3] was found to be 92%. Further, the IC50 at 48 h in series [4] came to 23.3 µM. In series [5], the IC50 at 24 h worked out at 43.4 µM. In addition, the outcome in series [2] was inactive.

In the case of `CCn1c2ccccc2c2cc(/C=C/c3cc(N4CCCCC4)c4ccccc4[n+]3C)ccc21`, the Kd in series [1] is over 50 µM. Further, in series [2], the outcome was inactive.

`CCn1c2ccccc2c2cc(/C=C/c3cc(N4CCN(CCCN(C)C)CC4)c4ccccc4[n+]3C)ccc21` gave a Kd in series [1] of 45 µM. For the same compound, the outcome in series [2] was inactive.

Take `CN1CCN(c2cc(/C=C/c3cc([N+](=O)[O-])ccc3O)[n+](C)c3ccccc23)CC1`: in series [1], the Kd is 16.3 µM. For the same compound, in series [3], the Activity was 98.7%. Moreover, the half-maximal inhibitory concentration (IC50) at 48 h in series [4] came to 21.5 µM. Moreover, in series [5], the IC50 at 24 h is over 50 µM. For the same compound, the outcome in series [2] was inactive.

Regarding `C[n+]1c(/C=C/c2cc([N+](=O)[O-])ccc2O)ccc2ccccc21`, in series [1], the Kd is 46.3 µM. The outcome in series [2] was inactive.

For `COc1cc(/C=C/c2cc(N3CCN(C)CC3)c3ccccc3[n+]2C)ccc1F`, in series [1], the Kd is 11.7 µM. Besides, the result in series [2] was inactive.

Consider `COc1cc(/C=C/c2ccc3ccccc3[n+]2C)ccc1F`, for which the Kd in series [1] was determined as 18 µM. For the same compound, the outcome in series [2] was inactive.

Take `CN1CCN(c2cc(/C=C/c3cc4ccccc4[nH]3)[n+](C)c3ccccc23)CC1`: the Kd in series [1] was found to be 1.8 µM. Besides, the Activity in series [3] was determined as 116%. In addition, the IC50 at 48 h in series [4] worked out at 18.6 µM. In series [5], the IC50 at 24 h was over 50 µM. Besides, the outcome in series [2] was inactive.

Compound `CCn1c2ccccc2c2cc(/C=C/c3cc(N4CCCCC4)c4ccccc4n3)ccc21` gave a Kd in series [1] of over 50 µM. Also, the outcome in series [2] was inactive.

As for `CN1CCN(c2cc(/C=C/c3ccc(N4CCOCC4)cc3)[n+](C)c3ccccc23)CC1`, the Kd in series [1] is 2.6 µM. Also, the Activity in series [3] turned out to be 137%. Besides, the IC50 at 48 h in series [4] came out at 29.3 µM. The IC50 at 24 h in series [5] was over 50 µM. The outcome in series [2] was inactive.

Turning to `COc1cc(/C=C/c2cc(N3CCCCC3)c3ccccc3[n+]2C)cc(OC)c1O`, the Kd in series [1] was 25 µM. In series [2], the result was inactive.

In turn, `COc1cc(/C=C/c2ccc3ccccc3[n+]2C)cc(OC)c1O` registered a Kd in series [1] of 20.5 µM. The outcome in series [2] was inactive.

For `C[n+]1c(/C=C/c2cc([N+](=O)[O-])ccc2O)cc(N2CCOCC2)c2ccccc21`, the Kd in series [1] was over 50 µM. Also, the IC50 at 24 h in series [5] stood at 17.3 µM. The result in series [2] was inactive.

In series [1], `COc1cc(/C=C/c2cc(N3CCN(C)CC3)c3ccccc3[n+]2C)cc(OC)c1OC` displayed a Kd of 10.9 µM. The outcome in series [2] was inactive.

In series [1], `CN1CCN(c2cc(/C=C/c3ccc(N4CCOCC4)cc3)nc3ccccc23)CC1` displayed a Kd of 47.6 µM. In addition, the outcome in series [2] was inactive.

In turn, `CCn1c2ccccc2c2cc(/C=C/c3cc(N4CCN(CCN(C)C)CC4)c4ccccc4[n+]3C)ccc21` showed a Kd in series [1] of over 50 µM. For the same compound, in series [2], the outcome was inactive.

In series [1], `C[n+]1c(/C=C/c2cc([N+](=O)[O-])ccc2O)cc(N2CCCCC2)c2ccccc21` yielded a Kd of over 50 µM. Further, the result in series [2] was inactive.

For the compound `CCn1c2ccccc2c2cc(/C=C/c3cc(N4CCN(C)CC4)c4ccccc4n3)ccc21`, in series [1], the Kd is over 50 µM. The outcome in series [2] was inactive.

As for `C[n+]1c(/C=C/c2ccc(O)cc2)ccc2ccccc21`, the affinity in series [1], expressed as Kd, was 15.9 µM. Besides, in series [2], the outcome was inactive.

In the case of `COc1cc(/C=C/c2cc(N3CCOCC3)c3ccccc3[n+]2C)cc(OC)c1O`, in series [1], binding was put at a Kd of 27.1 µM. In addition, the result in series [2] was inactive.

Turning to `CCn1c2ccccc2c2cc(/C=C/c3cc(N4CCN(CCO)CC4)c4ccccc4[n+]3C)ccc21`, the affinity in series [1], expressed as Kd, was 32.1 µM. For the same compound, the outcome in series [2] was inactive.

With `C[n+]1c(/C=C/c2ccccc2)ccc2ccccc21`, in series [1], the Kd is over 50 µM. The Activity in series [3] was determined as 101%. The IC50 at 48 h in series [4] is over 50 µM. In series [5], the IC50 at 24 h was over 50 µM. Further, in series [2], the result was inactive.

On to `COc1cc(/C=C/c2cc(N3CCN(C)CC3)c3ccccc3[n+]2C)cc(OC)c1O`, for which, in series [1], the Kd came to 16.5 µM. Further, in series [3], the Activity came out at 108%. The IC50 at 48 h in series [4] came to 25.8 µM. Besides, in series [5], the IC50 at 24 h was over 50 µM. Besides, the outcome in series [2] was inactive.

In turn, `COc1cc(/C=C/c2ccc3ccccc3[n+]2C)ccc1N1CCOCC1` returned a Kd in series [1] of 28.2 µM. In series [3], the Activity turned out to be 102%. Further, the IC50 at 48 h in series [4] is 49.1 µM. Further, the IC50 at 24 h in series [5] worked out at 32.8 µM. Also, the outcome in series [2] was inactive.

For `COc1cc(/C=C/c2ccc3ccccc3[n+]2C)cc(OC)c1OC`, the affinity in series [1], expressed as Kd, was 9.3 µM. Moreover, in series [2], the outcome was inactive.

Compound `CN1CCN(c2cc(/C=C/c3ccc(O)cc3)[n+](C)c3ccccc23)CC1` came in with a Kd in series [1] of 8.4 µM. For the same compound, the outcome in series [2] was inactive.

Consider `CN1CCN(c2cc(/C=C/c3ccccc3)[n+](C)c3ccccc23)CC1`, for which binding in series [1] was put at a Kd of 33.3 µM. Further, the Activity in series [3] was found to be 91.5%. Also, in series [4], the IC50 at 48 h stood at 36.3 µM. Moreover, the IC50 at 24 h in series [5] is over 50 µM. Moreover, the result in series [2] was inactive.

`C[n+]1c(/C=C/c2cc3ccccc3[nH]2)ccc2ccccc21` had a Kd in series [1] of 3.4 µM. Besides, the Activity in series [3] was 119%. Moreover, the IC50 at 48 h in series [4] is 12.4 µM. The IC50 at 24 h in series [5] is over 50 µM. The outcome in series [2] was inactive.

For `CCn1c2ccccc2c2cc(/C=C/c3ccc4ccccc4n3)ccc21`, in series [1], the Kd was over 50 µM. Moreover, the result in series [2] was inactive.
